Assay results reported in the RNAGym collection of RNA variant scans (doi:10.1038/s41586-018-0170-7).

B1: tRNA (parent)
chain: GUUCCGUUGGCGUAAUGGUAACGCGUCUCCCUCCUAAGGAGAAGACUGCGGGUUCGAGUCCCGUACGGAACG

Variants of: B1
Experiment: yeast fitness, log relative to wild type (ln ratio); higher = fitter; tRNA-Arg(CCU), competitive growth, 37 C, 1 M NaCl
Procedure, shortened: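 Genotype fitness is expressed as the natural log of its generations over those of the wild type. Each pool of the tRNA-Arg(CCU) variant library, carried on a HIS3 centromeric plasmid in BY4742 lacking the chromosomal gene, came from one of two independent transformations and grew 4 generations in SC-HIS at 30 °C before ~6.5 generations (~26.5 h) in SC-HIS 1M NaCl at 37 °C. Generation numbers used OD-scaled log2 output/input frequencies from 125 bp paired-end Illumina sequencing, combined across replicates by inverse-variance weighting.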

| Variant | yeast fitness (ln) |
| --- | --- |
| GUUCCGUUGGCGUAAUGGUAACGCGUCUCCCUCCUAAGGAGAAGACUGCGGGUUCGAGUCCCGUAAGGGGCG | -0.0347 |
| ACUCCUUUGGCGUAAUGGUAACGCGUUUCCCUCCUAAGGAGACGAUUGCGGGUUCGAGUCCCGUAUGGGGUG | -0.316 |
| GUUCCUUUGGCGUAAUGGUAACGCGUUUCCCUCCUAAGGAGAAGAUUGCGGGUUCGAGUCCCGUACGGAAUG | -0.205 |
| GUUCCGUUGGCGUAAUGGUAACGCGUCUCCCUCCUAAGGAGAAGAUUGCGGGUUCGAGUCCCGUACGGGACG | -0.00396 |
| GCUCCAUUGGCGUAAUGGUAACGCGUUUCCCUCCUAAGGAGAAGACUGCGGGUUCGAGUCCCGUAUGGGGCG | -0.0504 |
| GCUCCGUUGGCGUAAUGGUAACGCGUUUCCCUCCUAAGGAGAAGACUGCGGGUUCGAGUCCCGUACGGAGCG | -0.0415 |
| GGUCCAUUGGCGUAAUGGUAACGCGUCUCCCUCCUAAGGAGACGACUGCGGGUUCGAGUCCCGUAUGGGGUG | -0.304 |
| GUUCCAUUGGCGUAAUGGUAACGCGUCUCCCUCCUAAGGAGACGACUGCGGGUUCGAGUCCCGUAUGGGACG | -0.109 |
| GUUCCUUUGGCGUAAUGGUAACGCGUCUCCCUCCUAAGGAGACGAUUGCGGGUUCGAGUCCCGUACGGAUCG | -0.173 |
| GGUCCGUUGGCGUAAUGGUAACGCGUCUCCCUCCUAAGGAGACGAUUGCGGGUUCGAGUCCCGUAAGGAGUG | -0.165 |
| ACUCCUUUGGCGUAAUGGUAACGCGUUUCCCUCCUAAGGAGACGAUUGCGGGUUCGAGUCCCGUACGGGGUG | -0.267 |
| AGUCCAUUGGCGUAAUGGUAACGCGUCUCCCUCCUAAGGAGACGAUUGCGGGUUCGAGUCCCGUACGGGUUG | -0.262 |
| AUUCCUUUGGCGUAAUGGUAACGCGUUUCCCUCCUAAGGAGAAGACUGCGGGUUCGAGUCCCGUAUGGGAUG | -0.295 |
| ACUCCGUUGGCGUAAUGGUAACGCGUCUCCCUCCUAAGGAGACGAUUGCGGGUUCGAGUCCCGUAUGGAUUG | -0.202 |
| GGUCCGUUGGCGUAAUGGUAACGCGUUUCCCUCCUAAGGAGAAGAUUGCGGGUUCGAGUCCCGUAAGGAUUG | -0.134 |
| AGUCCGUUGGCGUAAUGGUAACGCGUCUCCCUCCUAAGGAGAAGACUGCGGGUUCGAGUCCCGUACGGAAUG | -0.218 |
| GUUCCAUUGGCGUAAUGGUAACGCGUUUCCCUCCUAAGGAGACGACUGCGGGUUCGAGUCCCGUACGGGAUG | -0.353 |
| ACUCCUUUGGCGUAAUGGUAACGCGUCUCCCUCCUAAGGAGAAGAUUGCGGGUUCGAGUCCCGUACGGGAUG | -0.0722 |
| GCUCCUUUGGCGUAAUGGUAACGCGUUUCCCUCCUAAGGAGACGAUUGCGGGUUCGAGUCCCGUAUGGGGUG | -0.275 |

| Variant | yeast fitness (ln) |
| --- | --- |
| AGUCCAUUGGCGUAAUGGUAACGCGUCUCCCUCCUAAGGAGACGAUUGCGGGUUCGAGUCCCGUAUGGAACG | -0.23 |
| GGUCCUUUGGCGUAAUGGUAACGCGUCUCCCUCCUAAGGAGAAGACUGCGGGUUCGAGUCCCGUACGGAUUG | -0.109 |
| AUUCCUUUGGCGUAAUGGUAACGCGUUUCCCUCCUAAGGAGACGAUUGCGGGUUCGAGUCCCGUACGGGUCG | -0.347 |
| AGUCCGUUGGCGUAAUGGUAACGCGUUUCCCUCCUAAGGAGAAGAUUGCGGGUUCGAGUCCCGUAUGGAGCG | -0.167 |
| ACUCCGUUGGCGUAAUGGUAACGCGUUUCCCUCCUAAGGAGAAGAUUGCGGGUUCGAGUCCCGUACGGAUUG | -0.155 |
| AUUCCGUUGGCGUAAUGGUAACGCGUUUCCCUCCUAAGGAGACGACUGCGGGUUCGAGUCCCGUAUGGGAUG | -0.343 |
| GCUCCGUUGGCGUAAUGGUAACGCGUCUCCCUCCUAAGGAGAAGACUGCGGGUUCGAGUCCCGUAUGGAGUG | -0.0234 |
| GGUCCUUUGGCGUAAUGGUAACGCGUUUCCCUCCUAAGGAGACGAUUGCGGGUUCGAGUCCCGUAAGGAUUG | -0.629 |
| GUUCCUUUGGCGUAAUGGUAACGCGUUUCCCUCCUAAGGAGAAGACUGCGGGUUCGAGUCCCGUACGGAUUG | -0.27 |
| GUUCCUUUGGCGUAAUGGUAACGCGUUUCCCUCCUAAGGAGAAGACUGCGGGUUCGAGUCCCGUAUGGGGCG | -0.306 |
| GUUCCUUUGGCGUAAUGGUAACGCGUUUCCCUCCUAAGGAGAAGACUGCGGGUUCGAGUCCCGUAUGGGUCG | -0.329 |
| AGUCCUUUGGCGUAAUGGUAACGCGUCUCCCUCCUAAGGAGACGACUGCGGGUUCGAGUCCCGUAAGGAUUG | -0.387 |
| GGUCCUUUGGCGUAAUGGUAACGCGUCUCCCUCCUAAGGAGAAGACUGCGGGUUCGAGUCCCGUAUGGGAUG | -0.239 |
| GGUCCUUUGGCGUAAUGGUAACGCGUUUCCCUCCUAAGGAGACGAUUGCGGGUUCGAGUCCCGUACGGGUCG | -0.147 |
| AUUCCUUUGGCGUAAUGGUAACGCGUUUCCCUCCUAAGGAGACGAUUGCGGGUUCGAGUCCCGUAAGGAGCG | -0.319 |
| AUUCCUUUGGCGUAAUGGUAACGCGUUUCCCUCCUAAGGAGAAGAUUGCGGGUUCGAGUCCCGUACGGGAUG | -0.291 |
| GGUCCAUUGGCGUAAUGGUAACGCGUCUCCCUCCUAAGGAGACGAUUGCGGGUUCGAGUCCCGUAAGGAGCG | -0.169 |
| AGUCCUUUGGCGUAAUGGUAACGCGUUUCCCUCCUAAGGAGACGACUGCGGGUUCGAGUCCCGUAAGGAUUG | -0.433 |
